Activity calls are given as the source filed them. The calls are words filed in the database; no cut-off is given here.
What was measured:
[1] = organism: Homo sapiens; test: Induction of apoptosis in human RC-58T/h/SA#4 cells assessed as DR5 expression at 20 uM by immunoblotting analysis relative to untreated control; type: functional, cell-based; conditions: TDE = time-dependent effect
[2] = Sensitization of TRAIL-induced apoptosis in human RC-58T/h/SA#4 cells assessed as AIF level in cytosol at 20 uM after 24 hrs by immunoblotting analysis relative to untreated control; type: functional
Method in brief: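 Cells given 20 μM compound and/or 100 ng/mL TRAIL for 24 h. Mitochondrial and cytosolic fractions prepared with a mitochondria isolation kit. Fractions resolved by 12% SDS-PAGE at 10 μg/lane and immunoblotted with anti-cytochrome c or anti-AIF overnight at 4 °C, then HRP secondary and ECL detection.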

[3] = organism: Homo sapiens; test: Sensitization of TRAIL-induced apoptosis in human RC-58T/h/SA#4 cells assessed as cell viability at 20 uM after 24 hrs by SRB assay in presence of NAC
[4] = Induction of apoptosis in human RC-58T/h/SA#4 cells assessed as p53 expression at 10 uM after 24 hrs by immunoblotting analysis relative to untreated control; type: functional
Method in brief: (§1)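 RC-58T/h/SA#4 cells seeded at 5 × 10^4 cells/mL and cultured 24 h, then given compound across a concentration series or at fixed dose over a time course. Lysates were quantified by BCA. 10 μg protein/lane run on 12% SDS-PAGE and transferred to nitrocellulose. Blots probed for p53, CHOP and β-actin with HRP secondary and ECL.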

[5] = Induction of apoptosis in human RC-58T/h/SA#4 cells assessed as AIF level in cytosol at 20 uM after 24 hrs by immunoblotting analysis relative to untreated control; type: functional
Method in brief: (§2)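 Cells grown in DMEM/10% FBS at 37 °C, 5% CO2, then treated 24 h with compound (20 μM) with or without TRAIL (100 ng/mL). Whole lysates were used for Bax and Bcl-2. Cytosolic and mitochondrial fractions were prepared with a mitochondria isolation kit for AIF and cytochrome c. Blotting used 10 μg protein/lane, 12% SDS-PAGE, nitrocellulose, overnight primary antibody at 4 °C and ECL detection.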

[6] = Sensitization of TRAIL-induced apoptosis in human RC-58T/h/SA#4 cells assessed as procaspase-3 activation at 20 uM after 24 hrs by immunoblotting analysis in presence of Dr5 Fc chimera relative to untreated control; type: functional
Method in brief: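 Cells pretreated 2 h with 100 ng/mL DR5 Fc chimera, then given 20 μM compound and/or 100 ng/mL TRAIL for 24 h. Total lysates immunoblotted (12% SDS-PAGE, nitrocellulose) for caspase-3, -8, -9 and PARP cleavage, with HRP secondary and ECL detection.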

[7] = Sensitization of TRAIL-induced apoptosis in human RC-58T/h/SA#4 cells assessed as Bax activation at 20 uM after 24 hrs by immunoblotting analysis relative to untreated control; type: functional
Method in brief: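 Cells seeded at 5 × 10^4 cells/mL and cultured 24 h, then given 20 μM compound and/or 100 ng/mL TRAIL for 24 h. Whole-cell lysate made in Tris/NaCl/EDTA/NaF/pyrophosphate/PMSF/aprotinin buffer, 30 min on ice, protein measured by BCA. 12% SDS-PAGE at 10 μg/lane, nitrocellulose blot, primary antibodies (caspase-3, -8, -9, Bax, Bcl-2, PARP) overnight at 4 °C, HRP secondary, ECL.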

[8] = Induction of apoptosis in human RC-58T/h/SA#4 cells assessed as Bax activation at 20 uM after 24 hrs by immunoblotting analysis relative to untreated control; type: functional; method in brief: as §2
[9] = organism: Homo sapiens; test: Induction of apoptosis in human RC-58T/h/SA#4 cells assessed as AIF level in mitochondria at 20 uM after 24 hrs by immunoblotting analysis relative to untreated control; type: functional, cell-based; method in brief: as §2
[10] = Induction of apoptosis in human RC-58T/h/SA#4 cells assessed as CHOP expression at 20 uM after 12 hrs by immunoblotting analysis relative to untreated control; type: functional; method in brief: as §1

In the case of `CC(C)/C=C/C(=O)c1ccoc1`, the Activity [1] was “tde”, the Ratio [2] was 1.2 and the Activity [3] was “inactive”. For the same compound, the Ratio [4] was 2, the Ratio [5] was 1.1 and the Ratio [6] was 0.9. For the same compound, the Ratio [7] was 1.8, the Ratio [8] was 1.5 and the Ratio [9] was 1.2. For the same compound, the Ratio [10] was 1.6.

From ChEMBL document CHEMBL3351274, “Sensitization of tumor necrosis factor-related apoptosis-inducing ligand (TRAIL)-resistant primary prostate cancer cells by isoegomaketone from Perilla frutescens” (J Nat Prod, 2014)
